How the values were obtained:
[1] = tested on: Pseudomonas aeruginosa; test: Antimicrobial activity against Pseudomonas aeruginosa ATCC 27853 infected in neutropenic Swiss mouse thigh infection model assessed as reduction in bacterial burden relative to control; format: functional, organism-based; details: Thigh muscle
Summary of the method: (§1)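 Neutropenic thigh-infected Swiss mice; colistin (sulfate) s.c. started 2 h after inoculation, 5–40 mg/kg per dose every 3, 6, 8, 12 or 24 h (5–160 mg/kg/day), two mice per regimen. Killed 24 h after treatment start; each thigh homogenized and plated on nutrient agar; log10 CFU/thigh, lower count limit 100 CFU; change versus 2 h burden.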

[2] = tested on: Pseudomonas aeruginosa; test: Antimicrobial activity against Pseudomonas aeruginosa PAO1 infected in neutropenic Swiss mouse thigh infection model assessed as reduction in bacterial burden relative to control; format: functional, organism-based; details: Thigh muscle; summary of the method: as §1
[3] = tested on: Pseudomonas aeruginosa; test: Antimicrobial activity against Pseudomonas aeruginosa isolate 19056 infected in neutropenic Swiss mouse thigh infection model assessed as reduction in bacterial burden relative to control; format: functional, organism-based; details: Thigh muscle; summary of the method: as §1
[4] = tested on: Pseudomonas aeruginosa; test: Antimicrobial activity against Pseudomonas aeruginosa ATCC 27853 infected in neutropenic Swiss mouse lung infection model assessed as reduction in bacterial burden relative to control; format: functional, organism-based
Summary of the method: (§2)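 Neutropenic lung-infected Swiss mice; colistin (sulfate) s.c. from 2 h post-inoculation, 5–40 mg/kg per dose every 6, 8, 12 or 24 h. Killed 24 h after treatment start; lungs homogenized in saline and plated; log10 CFU/lung (limit 220 CFU); change versus 2 h burden.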

[5] = tested on: Pseudomonas aeruginosa; test: Antimicrobial activity against Pseudomonas aeruginosa PAO1 infected in neutropenic Swiss mouse lung infection model assessed as reduction in bacterial burden relative to control; format: functional, organism-based; summary of the method: as §2
[6] = tested on: Pseudomonas aeruginosa; test: Antimicrobial activity against Pseudomonas aeruginosa isolate 19056 infected in neutropenic Swiss mouse lung infection model assessed as reduction in bacterial burden relative to control; format: functional, organism-based; summary of the method: as §2
[7] = fAUC/MIC in Pseudomonas aeruginosa ATCC 27853 infected Swiss mouse thigh infection model assessed as induction of static antimicrobial effect after 24 hrs; format: functional
Summary of the method: (§3)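 Unbound single-dose profiles superimposed to give 24-h fAUC (trapezoidal) per regimen, divided by MIC; log10 CFU per thigh or lung at 24 h fitted to inhibitory sigmoid Emax model by nonlinear least squares; fAUC/MIC for stasis (24-h count equal to treatment-start count) and 1-, 2-, 3-log10 kill derived from fitted parameters.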

[8] = fAUC/MIC in Pseudomonas aeruginosa ATCC 27853 infected Swiss mouse thigh infection model assessed as 1-log10 kill after 24 hrs; format: functional; summary of the method: as §3
[9] = fAUC/MIC in Pseudomonas aeruginosa ATCC 27853 infected Swiss mouse thigh infection model assessed as 2-log10 kill after 24 hrs; format: functional; summary of the method: as §3
[10] = fAUC/MIC in Pseudomonas aeruginosa ATCC 27853 infected Swiss mouse thigh infection model assessed as 3-log10 kill after 24 hrs; format: functional; summary of the method: as §3
[11] = fAUC/MIC in Pseudomonas aeruginosa PAO1 infected Swiss mouse thigh infection model assessed as induction of static antimicrobial effect after 24 hrs; format: functional
[12] = fAUC/MIC in Pseudomonas aeruginosa PAO1 infected Swiss mouse thigh infection model assessed as 1-log10 kill after 24 hrs; format: functional; summary of the method: as §3
[13] = fAUC/MIC in Pseudomonas aeruginosa PAO1 infected Swiss mouse thigh infection model assessed as 2-log10 kill after 24 hrs; format: functional
[14] = fAUC/MIC in Pseudomonas aeruginosa PAO1 infected Swiss mouse thigh infection model assessed as 3-log10 kill after 24 hrs; format: functional
[15] = fAUC/MIC in Pseudomonas aeruginosa isolate 19056 infected Swiss mouse thigh infection model assessed as induction of static antimicrobial effect after 24 hrs; format: functional
[16] = fAUC/MIC in Pseudomonas aeruginosa isolate 19056 infected Swiss mouse thigh infection model after assessed as 1-log10 kill 24 hrs; format: functional
[17] = fAUC/MIC in Pseudomonas aeruginosa isolate 19056 infected Swiss mouse thigh infection model after assessed as 2-log10 kill after 24 hrs; format: functional
[18] = fAUC/MIC in Pseudomonas aeruginosa isolate 19056 infected Swiss mouse thigh infection model after assessed as 3-log10 kill after 24 hrs; format: functional
[19] = fAUC/MIC in Pseudomonas aeruginosa ATCC 27853 infected Swiss mouse lung infection model assessed as induction of static antimicrobial effect after 24 hrs; format: functional; summary of the method: as §3
[20] = fAUC/MIC in Pseudomonas aeruginosa ATCC 27853 infected Swiss mouse lung infection model assessed as 1-log10 kill after 24 hrs; format: functional; summary of the method: as §3
[21] = fAUC/MIC in Pseudomonas aeruginosa ATCC 27853 infected Swiss mouse lung infection model assessed as 2-log10 kill after 24 hrs; format: functional; summary of the method: as §3
[22] = fAUC/MIC in Pseudomonas aeruginosa ATCC 27853 infected Swiss mouse lung infection model assessed as 3-log10 kill after 24 hrs; format: functional; summary of the method: as §3
[23] = fAUC/MIC in Pseudomonas aeruginosa PAO1 infected Swiss mouse lung infection model assessed as induction of static antimicrobial effect after 24 hrs; format: functional; summary of the method: as §3
[24] = fAUC/MIC in Pseudomonas aeruginosa PAO1 infected Swiss mouse lung infection model assessed as 1-log10 kill after 24 hrs; format: functional; summary of the method: as §3
[25] = fAUC/MIC in Pseudomonas aeruginosa PAO1 infected Swiss mouse lung infection model assessed as 2-log10 kill after 24 hrs; format: functional; summary of the method: as §3
[26] = fAUC/MIC in Pseudomonas aeruginosa PAO1 infected Swiss mouse lung infection model assessed as 3-log10 kill after 24 hrs; format: functional; summary of the method: as §3
[27] = fAUC/MIC in Pseudomonas aeruginosa isolate 19056 infected Swiss mouse lung infection model assessed as induction of static antimicrobial effect after 24 hrs; format: functional
[28] = fAUC/MIC in Pseudomonas aeruginosa isolate 19056 infected Swiss mouse lung infection model assessed as 1-log10 kill after 24 hrs; format: functional
[29] = fAUC/MIC in Pseudomonas aeruginosa isolate 19056 infected Swiss mouse lung infection model assessed as 2-log10 kill after 24 hrs; format: functional
[30] = fAUC/MIC in Pseudomonas aeruginosa isolate 19056 infected Swiss mouse lung infection model assessed as 3-log10 kill after 24 hrs; format: functional
[31] = tested on: Pseudomonas aeruginosa; test: Antimicrobial activity against Pseudomonas aeruginosa ATCC 27853 in neutropenic Swiss mouse thigh infection model assessed as bacterial load in mouse thigh after 2 hrs; format: functional, organism-based; details: Thigh muscle
Summary of the method: (§4)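 Thigh model: female Swiss mice (22–26 g) made neutropenic with cyclophosphamide i.p. (150 mg/kg day −4, 100 mg/kg day −1). Under isoflurane, ~10^7 CFU/ml early-log suspension injected i.m. (50 µl per posterior thigh). Untreated controls killed 2 h post-inoculation; thighs homogenized in saline, filtered, serially diluted, plated on nutrient agar, counted after 24 h at 37°C; log10 CFU/thigh.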

[32] = tested on: Pseudomonas aeruginosa; test: Antimicrobial activity against Pseudomonas aeruginosa PAO1 in neutropenic Swiss mouse thigh infection model assessed as bacterial load in mouse thigh after 2 hrs; format: functional, organism-based; details: Thigh muscle; summary of the method: as §4
[33] = tested on: Pseudomonas aeruginosa; test: Antimicrobial activity against Pseudomonas aeruginosa isolate 19056 in neutropenic Swiss mouse thigh infection model assessed as bacterial load in mouse thigh after 2 hrs; format: functional, organism-based; details: Thigh muscle; summary of the method: as §4
[34] = tested on: Pseudomonas aeruginosa; test: Antimicrobial activity against Pseudomonas aeruginosa ATCC 27853 in neutropenic Swiss mouse thigh infection model assessed as bacterial load in mouse thigh at 40 mg/kg, sc after 24 hrs; format: functional, organism-based; set-up: dose 40 mg/kg; summary of the method: as §1
[35] = tested on: Pseudomonas aeruginosa; test: Antimicrobial activity against Pseudomonas aeruginosa PAO1 in neutropenic Swiss mouse thigh infection model assessed as bacterial load in mouse thigh at 40 mg/kg, sc after 24 hrs; format: functional, organism-based; set-up: dose 40 mg/kg; summary of the method: as §1
[36] = tested on: Pseudomonas aeruginosa; test: Antimicrobial activity against Pseudomonas aeruginosa isolate 19056 in neutropenic Swiss mouse thigh infection model assessed as bacterial load in mouse thigh at 40 mg/kg, sc after 24 hrs; format: functional, organism-based; set-up: dose 40 mg/kg; summary of the method: as §1
[37] = tested on: Pseudomonas aeruginosa; test: Antimicrobial activity against Pseudomonas aeruginosa ATCC 27853 in neutropenic Swiss mouse lung infection model assessed as bacterial load in mouse thigh after 2 hrs; format: functional, organism-based; details: Thigh muscle
[38] = tested on: Pseudomonas aeruginosa; test: Antimicrobial activity against Pseudomonas aeruginosa PAO1 in neutropenic Swiss mouse lung infection model assessed as bacterial load in mouse thigh after 2 hrs; format: functional, organism-based; details: Thigh muscle
[39] = tested on: Pseudomonas aeruginosa; test: Antimicrobial activity against Pseudomonas aeruginosa isolate 19056 in neutropenic Swiss mouse lung infection model assessed as bacterial load in mouse thigh after 2 hrs; format: functional, organism-based
Summary of the method: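 Lung model: neutropenic Swiss mice under isoflurane given 50 µl of ~10^8 CFU/ml early-log suspension intranasally in ~10 µl portions, then held head-up 1 min. Untreated controls killed 2 h post-inoculation; lungs homogenized in 2 ml saline, viable counts by dilution plating on nutrient agar; lower limit 220 CFU/lung.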

[40] = tested on: Pseudomonas aeruginosa; test: Antimicrobial activity against Pseudomonas aeruginosa ATCC 27853 in neutropenic Swiss mouse lung infection model assessed as bacterial load in mouse thigh at 40 mg/kg, sc after 24 hrs; format: functional, organism-based; set-up: dose 40 mg/kg; summary of the method: as §2
[41] = tested on: Pseudomonas aeruginosa; test: Antimicrobial activity against Pseudomonas aeruginosa PAO1 in neutropenic Swiss mouse lung infection model assessed as bacterial load in mouse thigh at 40 mg/kg, sc after 24 hrs; format: functional, organism-based; set-up: dose 40 mg/kg; summary of the method: as §2
[42] = tested on: Pseudomonas aeruginosa; test: Antimicrobial activity against Pseudomonas aeruginosa ATCC 27853 by broth microdilution method; format: functional, organism-based
Summary of the method: (§5)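 Colistin (sulfate) MIC by broth microdilution; strains stored in tryptone soy broth with 20% glycerol at −80°C and subcultured overnight on horse blood agar at 37°C before use.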

[43] = tested on: Pseudomonas aeruginosa; test: Antimicrobial activity against Pseudomonas aeruginosa PAO1 by broth microdilution method; format: functional, organism-based; summary of the method: as §5
[44] = tested on: Pseudomonas aeruginosa; test: Antimicrobial activity against Pseudomonas aeruginosa isolate 19056 by broth microdilution method; format: functional, organism-based; summary of the method: as §5

## COLISTIMETHATE SODIUM
[1]
  Emax (log10 CFU/organ): 6.29
[2]
  Emax (log10 CFU/organ): 5.97
[3]
  Emax (log10 CFU/organ): 6.23
[4]
  Emax (log10 CFU/organ): 7.58
[5]
  Emax (log10 CFU/organ): 7.36
[6]
  Emax (log10 CFU/organ): 6.86
[7]
  fAUC/MIC: 17.3
[8]
  fAUC/MIC: 22.7
[9]
  fAUC/MIC: 31.2
[10]
  fAUC/MIC: 55.1
[11]
  fAUC/MIC: 14.4
[12]
  fAUC/MIC: 22.8
[13]
  fAUC/MIC: 36.1
[14]
  fAUC/MIC: 66.7
[15]
  fAUC/MIC: 8.34
[16]
  fAUC/MIC: 15.6
[17]
  fAUC/MIC: 27.6
[18]
  fAUC/MIC: 53.3
[19]
  fAUC/MIC: 6.43
[20]
  fAUC/MIC: 15.6
[21]
  fAUC/MIC: 37.9
[22]
  fAUC/MIC: 105
[23]
  fAUC/MIC: 5.42
[24]
  fAUC/MIC: 16.7
[25]
  fAUC/MIC: 45.9
[26]
  fAUC/MIC: 135
[27]
  fAUC/MIC: 4.07
[28]
  fAUC/MIC: 12.2
[29]
  fAUC/MIC: 36.9
[30]
  fAUC/MIC: 141
[31]
  log10cfu: 6.14
[32]
  log10cfu: 6.35
[33]
  log10cfu: 6.26
[34]
  log10cfu: 3.17
[35]
  log10cfu: 4.01
[36]
  log10cfu: 3.69
[37]
  log10cfu: 6.64
[38]
  log10cfu: 6.92
[39]
  log10cfu: 6.43
[40]
  log10cfu: 3.58
[41]
  log10cfu: 3.09
[42]
  MIC: 1 µg/mL
[43]
  MIC: 1 µg/mL
[44]
  MIC: 0.5 µg/mL
